{"source": "paper PMC4216218", "about": "(Journal of Medicinal Chemistry, 2014)", "key": {"DEGR-factor XIa": {"target": "DEGR-factor XIa (Homo sapiens, UniProt P03951)", "sequence (P03951 19-387 limits assumed)": "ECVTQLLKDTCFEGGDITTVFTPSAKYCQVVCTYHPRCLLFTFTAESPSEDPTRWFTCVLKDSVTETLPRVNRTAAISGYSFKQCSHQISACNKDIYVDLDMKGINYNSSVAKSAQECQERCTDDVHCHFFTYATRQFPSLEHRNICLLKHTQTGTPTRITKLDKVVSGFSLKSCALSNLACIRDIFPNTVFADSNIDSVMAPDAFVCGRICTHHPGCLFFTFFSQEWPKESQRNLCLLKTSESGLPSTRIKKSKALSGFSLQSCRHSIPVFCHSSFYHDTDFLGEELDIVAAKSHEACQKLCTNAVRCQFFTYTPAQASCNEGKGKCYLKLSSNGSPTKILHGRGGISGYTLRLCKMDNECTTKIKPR", "sequence (P03951 388-625 limits assumed)": "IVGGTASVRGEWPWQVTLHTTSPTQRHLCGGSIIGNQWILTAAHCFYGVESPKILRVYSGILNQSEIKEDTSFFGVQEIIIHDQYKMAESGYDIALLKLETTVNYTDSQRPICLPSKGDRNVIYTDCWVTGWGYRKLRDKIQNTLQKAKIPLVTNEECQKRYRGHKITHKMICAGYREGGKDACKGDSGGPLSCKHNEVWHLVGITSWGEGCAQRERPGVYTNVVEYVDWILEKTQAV", "assay": "Fluorescence-based binding affinity, dansyl fluorescence", "conditions": "saturating ligand, λEX 345 nm"}, "human factor XIa": {"target": "human factor XIa (Homo sapiens, UniProt P03951)", "sequence (P03951 19-387 limits assumed)": "as the sequence (P03951 19-387 limits assumed) above", "sequence (P03951 388-625 limits assumed)": "as the sequence (P03951 388-625 limits assumed) above", "assay": "Fluorescence-based binding affinity, intrinsic tryptophan fluorescence", "conditions": "pH 7.4, 37 °C", "method_in_brief": "(§1)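 Human plasma factor XI or factor XIa (105 nM) was titrated at 37 °C with aliquots of 200–250 μM aqueous ligand in 50 mM Tris-HCl pH 7.4, 150 mM NaCl, 0.1% PEG8000. Intrinsic tryptophan fluorescence (λEX 280 nm) was followed. ΔF/F0 versus ligand concentration was fitted to a quadratic binding equation for KD and ΔFMAX.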"}, "DEGR-FXIa": {"target": "DEGR-FXIa (Homo sapiens, UniProt P03951)", "sequence (P03951 19-387 limits assumed)": "as the sequence (P03951 19-387 limits assumed) above", "sequence (P03951 388-625 limits assumed)": "as the sequence (P03951 388-625 limits assumed) above", "assay": "Salt dependence of affinity of DEGR-FXIa", "format": "binding", "method_in_brief": "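DEGR-factor XIa (250 nM) was titrated with ligand solutions at 37 °C in 50 mM Tris-HCl pH 7.4, 0.1% PEG8000, at 25, 50, 100 or 150 mM NaCl. Dansyl fluorescence was read at 547 nm (excitation 345 nm), and a quadratic fit gave KD,obs. […] At least two experiments were run.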"}, "factor XI (zymogen)": {"target": "factor XI (zymogen) (Homo sapiens, UniProt P03951)", "sequence (P03951 19-625)": "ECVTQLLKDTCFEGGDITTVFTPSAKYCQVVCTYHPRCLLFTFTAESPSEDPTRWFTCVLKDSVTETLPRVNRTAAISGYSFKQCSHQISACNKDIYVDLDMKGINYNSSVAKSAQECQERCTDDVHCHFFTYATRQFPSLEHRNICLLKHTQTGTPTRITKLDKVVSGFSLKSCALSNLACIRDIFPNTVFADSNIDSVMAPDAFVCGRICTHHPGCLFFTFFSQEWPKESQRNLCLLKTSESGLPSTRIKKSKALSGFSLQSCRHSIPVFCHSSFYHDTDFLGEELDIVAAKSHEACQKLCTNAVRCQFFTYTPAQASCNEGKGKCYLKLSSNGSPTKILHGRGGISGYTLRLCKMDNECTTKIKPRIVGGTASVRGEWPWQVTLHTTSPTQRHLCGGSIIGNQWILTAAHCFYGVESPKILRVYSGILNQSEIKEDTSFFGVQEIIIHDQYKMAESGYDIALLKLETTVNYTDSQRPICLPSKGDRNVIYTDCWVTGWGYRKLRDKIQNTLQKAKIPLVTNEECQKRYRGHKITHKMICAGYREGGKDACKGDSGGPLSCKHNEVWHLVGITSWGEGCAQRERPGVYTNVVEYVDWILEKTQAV", "format": "binding", "conditions": "intrinsic tryptophan fluorescence, pH 7.4, 37 °C", "method_in_brief": "as §1"}}, "note": "“And” between values parts separate entries of the source, which are not always exact repeats. Equal entries are not always repeated.", "data": [{"substance": "heparin octasaccharide [H8]", "values": [{"measurement": "blue-shift of emission wavelength of DEGR-FXIa", "setting": "DEGR-factor XIa", "value": "~3", "unit": "nm"}, {"measurement": "Kd", "setting": "human factor XIa", "value": "900 ± 200", "unit": "nM"}, {"measurement": "ΔFMAX", "setting": "human factor XIa", "value": "–68 ± 2%"}, {"measurement": "Z (number of ion-pairs formed)", "setting": "DEGR-FXIa; pH 7.4, 37 °C", "value": "0.64 ± 0.04"}, {"measurement": "intercept of log KD,obs versus log[Na]", "setting": "DEGR-FXIa; pH 7.4, 37 °C", "value": "–5.00 ± 0.04"}, {"measurement": "slope of log KD,obs versus log[Na]", "setting": "DEGR-FXIa; pH 7.4, 37 °C", "value": "0.52 ± 0.03"}, {"measurement": "ΔG0NI (binding energy due to nonionic forces)", "setting": "DEGR-FXIa; pH 7.4, 37 °C", "value": "7.08 kcal/mol and 7.1 ± 0.02 kcal/mol"}, {"measurement": "ΔG0NI (nonionic binding energy contribution to the total)", "setting": "DEGR-FXIa; pH 7.4, 37 °C", "value": 90.5, "unit": "%"}, {"measurement": "ΔG0I (binding energy due to ionic forces)", "setting": "DEGR-FXIa; pH 7.4, I 0.15", "value": 0.75, "unit": "kcal/mol"}, {"measurement": "Kd", "setting": "DEGR-FXIa; read-out: KD,NI (nonionic affinity), dissociation constant at [Na+] = 1 M", "value": "10100 ± 400", "unit": "nM"}, {"measurement": "Kd", "setting": "factor XI (zymogen)", "value": "1800 ± 400", "unit": "nM"}]}]}
